Test results taken from ChEMBL document CHEMBL4513216, “Probing the Open Global Health Chemical Diversity Library for Multistage-Active Starting Points for Next-Generation Antimalarials” (ACS Infect Dis, 2020).

Test: Toxicity liver stage against HepG2, at 10uM
Type: cell-based
Set-up: test concentration 10 uM, cell line HepG2-A16-CD81EGFP
Conditions: human, HepG2-A16-CD81EGFP cells; read-out: INHIBITION
Procedure, shortened: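 Uninfected HepG2-A16-CD81EGFP cells, 3 × 10^3 per well, 1536-well, plated on prespotted compound at 10 μM final, parasite-free screening media added to match infected plates; puromycin 10 μM positive, DMSO 0.5% negative; run in parallel with 48 h PbLuc assay at 37 °C, 5% CO2; viability by CellTiter-Glo luminescence, normalized to controls.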

Structure (SMILES)	cytotoxicity at 10 µM [%]
Cc1ncc2c(n1)CN(CC(=O)Nc1ccc(Cl)cn1)CC2	-6.19
CCOc1ccc(N2CCCN=C2NC(=O)c2ccccc2C)cc1	-6.69
Cc1nc(C2CCN(C(=O)c3ccnn3C)CC2)c2sccn12	-10.7
O=C([C@H]1COC[C@H]2CN(C3CCCC3)C[C@H]21)N1CCCCO1	-9.47
CN1Cc2ccccc2CC2(CCN(CCO)CC2)C1=O	-6.58
COc1c(C(=O)N2CCOC(c3cccs3)C2)c(C)nn1C (centres undefined)	-0.43
CCn1ccnc1CN1CCC(N(C)Cc2ncc(C)o2)C1 (centres undefined)	-7.48
COc1ccc(F)cc1-c1ccccc1CC1CNCCNC1=O (centres undefined)	3.48
CN(C)C(C(=O)N1CCN(CC(F)(F)F)CC1)c1ccccc1F (centres undefined)	-2.42
O=C(NC[C@H]1OC[C@@H]2CN(Cc3ccco3)CC[C@@H]21)c1cccnc1	-141
COc1ccc2c(OCC(=O)NC(C)(C)C)ccnc2c1	-2.04
O=C(c1ccnnc1)N1CCc2onc(CN3CCCC3)c2C1	7.31
CCC[C@@H]1CN(Cc2nnc(-c3cccc(F)c3)o2)C[C@H]1NC(C)=O	0.833
O=C(CCc1ccc(=O)[nH]n1)N1CCCC(COc2ccc(F)cc2)C1 (centres undefined)	1.9
CN(C)CCN1CCN(CC2CC2)c2ncccc2C1	-3.03
CN(CC(=O)NCC(=O)Nc1ccc(F)cc1)Cc1cccs1	0.369
CCN(CC(F)(F)F)C(=O)C1CCCN(Cc2nc(C)c(C)o2)C1 (centres undefined)	-4.05
O=C(c1nccc2ccccc12)N1CCCCC1Cn1cccn1 (centres undefined)	-4.31
CN(C)C(=O)N1CC[C@@H](c2ccc3ccccc3c2)[C@H](O)C1	-5.81
CSCC[C@@H](CO)NC(=O)c1ccc2nc(NS(C)(=O)=O)sc2c1	10.7
CC(C)c1nnc2n1CCN(C(=O)CN1CCc3sccc3C1)C2	-4.97
CCOC(=O)c1cnn(C2CCN(C(=O)CC3CCCC3)CC2)c1N	0.969
COc1ccccc1OCC(=O)NS(=O)(=O)c1ccccc1F	-18
Cc1ccc(N2CCCC(NCc3cccs3)C2)nn1 (centres undefined)	-33
O=C(Nc1cccnc1)[C@H]1CN(Cc2ccccn2)C[C@H]2OCC[C@@H]12	-107
c1cc2c(cc1-c1noc3c1CN(C1CCC1)CC3)OCO2	-18.4
CCN1CC2(CCC1=O)CCN(C(=O)c1cn3cccnc3n1)CC2	-9.7

Structure (SMILES)	cytotoxicity at 10 µM [%]
COc1ccc(OC)c(Sc2ncccc2C(=O)NCC2CC2)c1	20.7
CCc1nnc(CN(C)C(=O)C2CC(=O)N(C3CC3)C2)o1 (centres undefined)	2.28
COc1cccc(NC(=O)C2CC(=O)n3cnnc3S2)c1 (centres undefined)	2.27
COc1ccc(CC(=O)NC2(C#N)CCOCC2)c(Cl)c1	-6.48
CC(C)CNS(=O)(=O)c1ccc(C(=O)N(C)CCc2cn[nH]c2)cc1	4.48
O=C(CN1CCOC1=O)N(Cc1ccccc1)Cc1nccs1	0.84
Cc1csc(N2CCCN(C(=O)c3c(C)oc(C)c3C)CC2)n1	3.75
CCN(Cc1ccccc1)C(=O)CN1CCOC(Cn2cncn2)C1 (centres undefined)	-6.31
Cc1noc(C(C)C)c1C(=O)NS(=O)(=O)c1ccc(Cl)cc1	-8.59
CC(C)c1nn(C)c(N(C)C)c1CNCC(O)c1cccc(F)c1 (centres undefined)	-1.82
Cc1cc(NC(=O)CN2CCCC2c2noc(C3CC3)n2)on1 (centres undefined)	3.46
c1ccc(-c2nc(CN3CCn4c(nnc4C4CC4)C3)co2)cc1	-2.18
Cc1nc(CN2CCO[C@@H]3CN(Cc4ccsc4)C[C@@H]3C2)cs1	2.99
CCCc1cc(N2CCCC2Cn2cc(C)cn2)n2ncnc2n1 (centres undefined)	3.04
Cc1noc(OCC(=O)N2CCCCC2C)n1 (centres undefined)	0.714
C1CCC(CNC2CCCN(Cc3noc(C4CC4)n3)C2)CC1 (centres undefined)	-4.15
Cc1nnc(NCc2ccccc2S(=O)(=O)N(C)C)c(C#N)c1C	-8.51
Cc1cnc(-c2nc(C3CCCN(Cc4ccccc4C)C3)no2)cn1 (centres undefined)	-2.33
O=C1N(C2CCCCC2)CCCC12CCN(S(=O)(=O)c1cccnc1)C2 (centres undefined)	6
CC(C)(C)NC(=O)C1CSCN1C(=O)CCc1ccco1 (centres undefined)	-6.77
COCc1ncc(-c2nccn2CCS(C)(=O)=O)cn1	-17.2
O=C(Cc1ccccc1)N1CCC2(CC1)CC(Nc1cnccn1)CO2 (centres undefined)	5.1
CC(C)c1cnc(CN(C)C2CCN(CCCc3cnn(C)c3)C2)o1 (centres undefined)	-13.3
CCOc1ccc(N2CCCN=C2NC(=O)c2ccc(Cl)cc2)cc1	8.1
COc1ccccc1C(NCc1ccc(SC)cc1)c1nccn1C (centres undefined)	-11.6
CCN1CC[C@]2(CN(C(=O)C3CCOCC3)C[C@H]2c2ccccc2)C1=O	8.58
O=c1[nH]nc(-c2cccs2)c2sc(N3CCOCC3)nc12	9.28
